ChEMBL document CHEMBL1629420, “Structure-cytotoxicity relationship in a series of N-phosphorus substituted E,E-3,5-bis(3-pyridinylmethylene)- and E,E-3,5-bis(4-pyridinylmethylene)piperid-4-ones” (Eur J Med Chem, 2010)

Assays:
Format in all cases: functional, cell-based
[1] = Cytotoxicity against human Caov3 cells after 72 hrs by MTT assay; details: Caov-3, 72 h
Outline: (§1)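 Cells grown in RPMI-1640 with 10% FBS, 2 mM L-glutamine and gentamicin; seeded at 1 × 10⁴ cells/well and left to attach overnight at 37 °C, 5% CO₂. Compounds were dissolved in DMSO, diluted into FBS-free medium and tested at 5 × 10⁻⁵, 10⁻⁵, 10⁻⁶ and 10⁻⁷ M for 72 h. MTT was added for 3 h, formazan dissolved in DMSO and read at 590 nm. Triplicates; IC50 derived graphically from % viability loss versus untreated controls.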

[2] = system: A549; assay: Cytotoxicity against human A549 cells after 72 hrs by MTT assay; details: A549, 72 h
Outline: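 Compounds were dissolved in DMSO, diluted into FBS-free medium and tested at 5 × 10⁻⁵, 10⁻⁵, 10⁻⁶ and 10⁻⁷ M for 72 h. MTT was added for 3 h, formazan dissolved in DMSO and read at 590 nm. Triplicates; IC50 derived graphically from % viability loss versus untreated controls.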

[3] = Cytotoxicity against human KB3-1 cells after 72 hrs by MTT assay; details: KB 3-1, 72 h; outline: as §1
[4] = Cytotoxicity against human multi drug resistant subclone KB 8.5 cells after 72 hrs by MTT assay; outline: as §1

SMILES	IC50 [1]	IC50 [2]	IC50 [3]	IC50 [4]
CN1C/C(=C\c2ccncc2)C(=O)/C(=C/c2ccncc2)C1	5.1 µM	4.2 µM	3 µM	7.4 µM
CN1C/C(=C\c2cccnc2)C(=O)/C(=C/c2cccnc2)C1	> 20 µM	> 20 µM	20.2 µM	40.4 µM
O=C1/C(=C/c2cccnc2)CNC/C1=C\c1cccnc1	9.2 µM	11.1 µM	24.4 µM	30 µM
CCOP(=O)(OCC)N1C/C(=C\c2cccnc2)C(=O)/C(=C/c2cccnc2)C1	8.1 µM	10.4 µM	5 µM	5.3 µM
CCOP(=O)(CCN1C/C(=C\c2cccnc2)C(=O)/C(=C/c2cccnc2)C1)OCC	> 40 µM	> 40 µM	> 40 µM	> 40 µM
CCOP(=O)(CCCCN1C/C(=C\c2cccnc2)C(=O)/C(=C/c2cccnc2)C1)OCC	6.2 µM	15.4 µM	6.1 µM	9.5 µM
O=C1/C(=C/c2ccncc2)CNC/C1=C\c1ccncc1	6 µM	10.3 µM	5 µM	8.5 µM
CCOP(=O)(OCC)N1C/C(=C\c2ccncc2)C(=O)/C(=C/c2ccncc2)C1	4.3 µM	8.2 µM	2.1 µM	5.1 µM
N[C@@H](Cc1ccc(N(CCCl)CCCl)cc1)C(=O)O	50 µM	–	–	–
COc1cccc2c1C(=O)c1c(O)c3c(c(O)c1C2=O)C[C@@](O)(C(=O)CO)C[C@@H]3O[C@H]1C[C@H](N)[C@H](O)[C@H](C)O1 [DOXORUBICIN]	–	–	–	3.3 µM
